From ChEMBL document CHEMBL1128666, “Synthesis and antimicrobial and toxicological studies of amino acid and peptide derivatives of kanamycin A and netilmicin” (J Med Chem, 1995)
≈ marks a conversion by molar mass, not a printed value. Where “and” joins values, the source holds several entries; their conditions need not be identical. Equal entries are not always repeated.

Columns and labels:
Enterococcus faecalis = experiment: Minimum inhibitory concentration (MIC) was measured against Enterococcus faecalis ATCC 29212.; assay type: functional
Acinetobacter lwoffii = experiment: microbe, parasite or virus in culture; settings: ATCC 17986
Acinetobacter baumannii = experiment: Minimum inhibitory concentration (MIC) was measured against Acinetobacter baumanni ATCC 19606.; assay type: functional
In short: (§1)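 Strains from ATCC; compounds tested as sulfate salts (stable ≥24 h in water at pH 7.0). MIC taken as highest dilution with no visible bacterial growth, expressed in mg/L of free base.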

Escherichia coli [1] = experiment: Minimum inhibitory concentration (MIC) was measured against Escherichia coli ATCC 35218.; assay type: functional; in short: as §1
Citrobacter freundii = experiment: Minimum inhibitory concentration (MIC) was measured against Citrobacter freundii.; assay type: functional
In short: (§2)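 Strains were clinical isolates from the microbiology laboratories of Cliniques Universitaires St-Luc and Hôpital Brugmann, Brussels, and were characterized there. Compounds were tested as sulfate salts, which were stable in distilled water at pH 7.0 for at least 24 h. MIC was the highest dilution giving no visible growth, expressed in mg/L of free base.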

Escherichia coli [2] = experiment: Minimum inhibitory concentration (MIC) was measured against Escherichia coli.; assay type: functional; in short: as §2
Pseudomonas aeruginosa [3] = experiment: Minimum inhibitory concentration (MIC) was measured against Pseudomonas aeruginosa.; assay type: functional; in short: as §2
Staphylococcus aureus [4] = experiment: microbe, parasite or virus in culture; settings: ATCC 25923
Pseudomonas aeruginosa [5] = experiment: Minimum inhibitory concentration (MIC) was measured against Pseudomonas aeruginosa ATCC 27853.; assay type: functional
Staphylococcus aureus [6] = experiment: Minimum inhibitory concentration (MIC) was measured against Staphylococcus aureus.; assay type: functional; in short: as §2
Escherichia coli [7] = experiment: Minimum inhibitory concentration (MIC) was measured against Escherichia coli ATCC 25922.; assay type: functional
[8] = molecular target: T1, Phospholipase A1 member A (Rattus norvegicus, UniProt P97535); experiment: IC50 was measured as concentration causing 50% inhibition of lysosomal phospholipase A1 activity.
T1 sequence (P97535 whole entry): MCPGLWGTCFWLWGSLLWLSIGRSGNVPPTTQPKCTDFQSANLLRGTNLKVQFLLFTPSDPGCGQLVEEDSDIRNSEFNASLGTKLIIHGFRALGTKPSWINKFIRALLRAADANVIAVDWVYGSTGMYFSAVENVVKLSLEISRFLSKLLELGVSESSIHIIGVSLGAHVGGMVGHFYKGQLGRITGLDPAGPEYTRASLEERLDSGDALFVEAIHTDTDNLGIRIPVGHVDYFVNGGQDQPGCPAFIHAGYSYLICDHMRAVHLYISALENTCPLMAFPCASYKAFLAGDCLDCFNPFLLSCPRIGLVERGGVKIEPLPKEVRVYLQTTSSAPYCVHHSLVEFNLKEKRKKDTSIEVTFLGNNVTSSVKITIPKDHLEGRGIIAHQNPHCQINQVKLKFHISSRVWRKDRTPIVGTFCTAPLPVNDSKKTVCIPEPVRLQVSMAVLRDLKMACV

Enterobacter cloacae = experiment: Minimum inhibitory concentration (MIC) was measured against Enterobacter cloacae.; assay type: functional; in short: as §2
Serratia marcescens = experiment: Minimum inhibitory concentration measured against Serratia marcescens; assay type: functional; in short: as §2
[9] = Pseudomonas aeruginosa, read-out: MIC
[10] = Enterobacter cloacae, read-out: MIC
[11] = Serratia marcescens, read-out: MIC

Molecule: CCN[C@@H]1C[C@H](N)[C@@H](O[C@H]2OC(CN)=CC[C@H]2N)[C@H](O)[C@H]1O[C@H]1OC[C@](C)(O)[C@H](NC)[C@H]1O [NETILMICIN]
- MIC (Enterococcus faecalis): 4 µg/mL (≈ 8.41 µM)
- MIC (Acinetobacter lwoffii): 32 µg/mL (≈ 67.3 µM)
- MIC (Acinetobacter baumannii): 32 µg/mL (≈ 67.3 µM)
- MIC (Escherichia coli [1]): 0.5 µg/mL (≈ 1.05 µM)
- MIC (Citrobacter freundii): 0.25 µg/mL (≈ 0.526 µM)
- MIC (Escherichia coli [2]): > 128 µg/mL
- MIC (Pseudomonas aeruginosa [3]): >128 µg/mL
- MIC (Pseudomonas aeruginosa [3]; [9]): 64 µg/mL (≈ 135 µM)
- MIC (Staphylococcus aureus [4]): 0.25 µg/mL (≈ 0.526 µM)
- MIC (Pseudomonas aeruginosa [5]): 8 µg/mL (≈ 16.8 µM)
- MIC (Staphylococcus aureus [6]): 8 µg/mL (≈ 16.8 µM)
- MIC (Escherichia coli [7]): 1 µg/mL (≈ 2.1 µM)

Molecule: NC[C@H]1O[C@H](O[C@H]2[C@H](O)[C@@H](O[C@H]3O[C@H](CO)[C@@H](O)[C@H](N)[C@H]3O)[C@H](N)C[C@@H]2N)[C@H](O)[C@@H](O)[C@@H]1O [KANAMYCIN]
- MIC (Enterococcus faecalis): 32 µg/mL (≈ 66 µM)
- MIC (Acinetobacter lwoffii): 16 µg/mL (≈ 33 µM)
- MIC (Acinetobacter baumannii): 4 µg/mL (≈ 8.26 µM)
- MIC (Escherichia coli [1]): 2 µg/mL (≈ 4.13 µM)
- MIC (Citrobacter freundii): 4 µg/mL (≈ 8.26 µM)
- MIC (Escherichia coli [2]): > 128 µg/mL
- MIC (Pseudomonas aeruginosa [3]; [9]): > 128 µg/mL
- MIC (Staphylococcus aureus [4]): 1 µg/mL (≈ 2.06 µM)
- MIC (Pseudomonas aeruginosa [5]): > 128 µg/mL
- MIC (Staphylococcus aureus [6]): > 128 µg/mL
- MIC (Escherichia coli [7]): 8 µg/mL (≈ 16.5 µM)

Molecule: GENTAMICIN [listing 1 of 2 here]
- IC50 [8]: 45 µg/mL

Molecule: CN[C@@H]1[C@@H](O)[C@@H](O[C@@H]2[C@@H](O)[C@H](O[C@H]3O[C@H](CN)[C@@H](O)[C@H](O)[C@H]3O)[C@@H](N)C[C@H]2NC(=O)[C@@H](O)CN)OC[C@]1(C)O [ISEPAMICIN]
- MIC (Enterococcus faecalis): 64 µg/mL (≈ 112 µM)
- MIC (Acinetobacter lwoffii): 16 µg/mL (≈ 28.1 µM)
- MIC (Acinetobacter baumannii): 32 µg/mL (≈ 56.2 µM)
- MIC (Escherichia coli [1]): 2 µg/mL (≈ 3.51 µM)
- MIC (Citrobacter freundii): 4 µg/mL (≈ 7.02 µM)
- MIC (Enterobacter cloacae): 8 µg/mL (≈ 14 µM)
- MIC (Enterobacter cloacae; [10]): 4 µg/mL (≈ 7.02 µM)
- MIC (Escherichia coli [2]): 32 µg/mL (≈ 56.2 µM)
- MIC (Pseudomonas aeruginosa [3]): 64 µg/mL (≈ 112 µM)
- MIC (Pseudomonas aeruginosa [3]; [9]): 64 µg/mL (≈ 112 µM)
- MIC (Staphylococcus aureus [4]): 4 µg/mL (≈ 7.02 µM)
- MIC (Pseudomonas aeruginosa [5]): 16 µg/mL (≈ 28.1 µM)
- MIC (Staphylococcus aureus [6]): 2 µg/mL (≈ 3.51 µM)
- MIC (Escherichia coli [7]): 8 µg/mL (≈ 14 µM)

Molecule: CCNC1CC(N)C(OC2OC(CNC(=O)C(C)N)=CCC2N)C(O)C1OC1OCC(C)(O)C(NC)C1O (stereo not given)
- MIC (Enterococcus faecalis): 128 µg/mL (≈ 234 µM)
- MIC (Acinetobacter lwoffii): 128 µg/mL (≈ 234 µM)
- MIC (Acinetobacter baumannii): > 128 µg/mL
- MIC (Serratia marcescens): >128 mg/L
- MIC (Serratia marcescens; [11]): 128 mg/L (≈ 234 µM)
- MIC (Escherichia coli [1]): 32 µg/mL (≈ 58.5 µM)
- MIC (Citrobacter freundii): 32 µg/mL (≈ 58.5 µM)
- MIC (Enterobacter cloacae; [10]): > 128 µg/mL
- MIC (Escherichia coli [2]): > 128 µg/mL
- MIC (Pseudomonas aeruginosa [3]; [9]): > 128 µg/mL
- MIC (Staphylococcus aureus [4]): 32 µg/mL (≈ 58.5 µM)
- MIC (Pseudomonas aeruginosa [5]): > 128 µg/mL
- MIC (Staphylococcus aureus [6]): > 128 µg/mL
- MIC (Escherichia coli [7]): 128 µg/mL (≈ 234 µM)

Molecule: CC(N)C(=O)NC1CC(N)C(OC2OC(CN)C(O)C(O)C2O)C(O)C1OC1OC(CO)C(O)C(N)C1O (stereo not given)
- MIC (Enterococcus faecalis): > 128 µg/mL
- MIC (Acinetobacter lwoffii): > 128 µg/mL
- MIC (Acinetobacter baumannii): 128 µg/mL (≈ 230 µM)
- MIC (Serratia marcescens): >128 mg/L
- MIC (Serratia marcescens; [11]): 128 mg/L (≈ 230 µM)
- MIC (Escherichia coli [1]): 64 µg/mL (≈ 115 µM)
- MIC (Citrobacter freundii): 64 µg/mL (≈ 115 µM)
- MIC (Enterobacter cloacae): >128 µg/mL
- MIC (Enterobacter cloacae; [10]): 64 µg/mL (≈ 115 µM)
- MIC (Escherichia coli [2]): > 128 µg/mL
- MIC (Pseudomonas aeruginosa [3]; [9]): > 128 µg/mL
- MIC (Staphylococcus aureus [4]): 16 µg/mL (≈ 28.8 µM)
- MIC (Pseudomonas aeruginosa [5]): > 128 µg/mL
- MIC (Staphylococcus aureus [6]): > 128 µg/mL
- MIC (Escherichia coli [7]): 128 µg/mL (≈ 230 µM)

Molecule: GENTAMICIN [listing 2 of 2 here]
- MIC (Enterococcus faecalis): 16 µg/mL
- MIC (Acinetobacter baumannii): 32 µg/mL
- MIC (Serratia marcescens): 4 µg/mL (2×) and 8 µg/mL (2×)
- MIC (Escherichia coli [1]): 1 µg/mL
- MIC (Citrobacter freundii): 1 µg/mL
- MIC (Enterobacter cloacae): 32 µg/mL
- MIC (Escherichia coli [2]): 16 µg/mL
- MIC (Pseudomonas aeruginosa [3]): 64 µg/mL and > 128 µg/mL
- MIC (Pseudomonas aeruginosa [5]): 8 µg/mL
- MIC (Staphylococcus aureus [6]): > 128 µg/mL
- MIC (Escherichia coli [7]): 4 µg/mL

Molecule: NCC[C@H](O)C(=O)N[C@@H]1C[C@H](N)[C@@H](O[C@H]2O[C@H](CN)[C@@H](O)[C@H](O)[C@H]2O)[C@H](O)[C@H]1O[C@H]1O[C@H](CO)[C@@H](O)[C@H](N)[C@H]1O [AMIKACIN]
- MIC (Enterococcus faecalis): 64 µg/mL (≈ 109 µM)
- MIC (Acinetobacter lwoffii): 32 µg/mL (≈ 54.6 µM)
- MIC (Acinetobacter baumannii): 16 µg/mL (≈ 27.3 µM)
- MIC (Escherichia coli [1]): 2 µg/mL (≈ 3.42 µM)
- MIC (Citrobacter freundii): 4 µg/mL (≈ 6.83 µM)
- MIC (Escherichia coli [2]): 128 µg/mL (≈ 219 µM)
- MIC (Pseudomonas aeruginosa [3]): 64 µg/mL (≈ 109 µM)
- MIC (Pseudomonas aeruginosa [3]; [9]): 64 µg/mL (≈ 109 µM)
- MIC (Staphylococcus aureus [4]): 4 µg/mL (≈ 6.83 µM)
- MIC (Pseudomonas aeruginosa [5]): 32 µg/mL (≈ 54.6 µM)
- MIC (Staphylococcus aureus [6]): 32 µg/mL (≈ 54.6 µM)
- MIC (Escherichia coli [7]): 8 µg/mL (≈ 13.7 µM)
